Laboratory results reported in ChEMBL document CHEMBL3286243, “Polyhydroxyanthraquinones as quorum sensing inhibitors from the guttates of Penicillium restrictum and their analysis by desorption electrospray ionization mass spectrometry” (J Nat Prod, 2014).
Positions of bridges follow the written chain, without caps; N, C: chain ends. Residues, ends and D or L forms follow the SMILES beside them.

Target: T1, Accessory gene regulator protein A (Staphylococcus aureus) (UniProt P0A0I7)
T1 sequence (whole entry): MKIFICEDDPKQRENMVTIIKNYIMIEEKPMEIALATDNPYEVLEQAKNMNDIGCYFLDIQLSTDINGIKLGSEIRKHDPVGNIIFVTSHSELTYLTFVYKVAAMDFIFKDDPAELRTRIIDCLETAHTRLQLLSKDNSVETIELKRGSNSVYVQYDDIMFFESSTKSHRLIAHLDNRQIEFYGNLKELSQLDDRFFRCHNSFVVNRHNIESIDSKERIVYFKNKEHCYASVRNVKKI
Experiment: Inhibition of AGR quorum sensing system-mediated delta toxin production in methicillin-resistant Staphylococcus aureus AH2759 incubated for 15 hrs by Western blotting analysis
Outline: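 Cultures from the agr P3-lux plate were pooled and filtered (0.22 μm). Medium (2.5 μL) was run on 15% SDS-PAGE and transferred to PVDF. Blots were blocked overnight at 4 °C in milk/BSA in TBST, then probed 1 h at rt with rabbit anti-delta toxin (1:2000) and HRP anti-rabbit (1:10 000). Detection was chemiluminescence on X-ray film. AIP-2-treated cultures were included.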

Row | SMILES | inhibition
1 | CC(=O)C(O)c1cc(O)c2c(c1)C(=O)c1cc(O)cc(O)c1C2=O (centres undefined) | Dose-dependent effect
2 | CC(C)C[C@@H]1NC(=O)[C@H](CO)NC(=O)[C@H](CO)NC(=O)[C@@H](NC(=O)[C@H](C)NC(=O)[C@H](CC(N)=O)NC(=O)[C@@H](NC(=O)CN)C(C)C)CSC(=O)[C@H](Cc2ccccc2)NC1=O (H-GVNACSSLF; thioester 5-C) | Dose-dependent effect
3 | O=C1c2cc(O)cc(O)c2C(=O)c2c(O)cc(CO)cc21 | Dose-dependent effect
4 | O=C(O)c1cc(O)c2c(c1)C(=O)c1cc(O)c(O)c(O)c1C2=O | Dose-dependent effect
